Results: ChEMBL document CHEMBL1140133, “Phosphoramidate dinucleosides as hepatitis C virus polymerase inhibitors” (J Med Chem, 2008)

What was measured:
Hepatitis C virus [1] = assay: Inhibition of HCV 1b histidine tagged NS5B-delta55 polymerase-mediated RNA synthesis expressed in Escherichia coli BL21 cells assessed as decrease in accumulation of pppGC product; parameters: species or system Hepatitis C virus subtype 1b
How it was run: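 Recombinant NS5B-Δ55 with C-terminal His6, purified. Mix holds 10 µM RNA template (3′ end of HCV minus strand), 100 µM α-32P-CTP, 50 µM GTP and inhibitor 0–500 µM. Started with 1 µM NS5B, 30 °C 15 min, EDTA/formamide quench. pppGC resolved on sequencing gel, phosphorimager-quantified; IC50 fitted, ≥3 experiments.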

Hepatitis C virus [2] = assay: Antiviral activity against HCV 1b in human Huh-5-2 cells assessed as inhibition of viral replication after 72 hrs by luciferase assay; type: functional, organism-based, Hepacivirus hominis; conditions: genotype 1b, Huh-5-2, 72 h
How it was run: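 Huh-5-2 cells carrying HCV 1b subgenomic replicon (luciferase reporter), seeded 7000/well and left 24 h; five 5-fold serial dilutions from 50 µg/mL (~60 µM) added in medium without G418; 37 °C, 5% CO2, 72 h. Luciferase read after Glo-lysis; signal as % of untreated cultures, EC50 calculated. Interferon α-2a (500 IU) positive control.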

[3] = Cytotoxicity against human Huh-5-2 cells after 3 days by MTS assay; type: cell-based
How it was run: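 Parallel Huh-5-2 replicon cultures seeded 7000 cells/well, treated the same way as the antiviral assay (five 5-fold dilutions from ~60 µM, no G418). Cell proliferation measured 3 days after compound addition by MTS bioreduction to formazan, read on a plate reader.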

Compound | IC50 (Hepatitis C virus [1]) | EC50 (Hepatitis C virus [2]) | CC50 at 72 h [3]
CO[C@@H]1[C@H](OP(=O)(NCCCN(C)C)OC[C@H]2O[C@H](n3ccc(N)nc3=O)[C@H](O)[C@@H]2O)[C@H](COP(=O)(O)O)O[C@H]1n1cnc2c(=O)[nH]c(N)nc21 (stereo not given in full) | > 200 µM |  | 
COCCNP(=O)(OC[C@H]1O[C@@H](n2ccc(N)nc2=O)[C@H](O)[C@@H]1O)O[C@H]1[C@@H](OC)[C@H](n2cnc3c(=O)[nH]c(N)nc32)O[C@@H]1COP(=O)(O)S (stereo not given in full) | 47 µM | > 60 µM | > 60 µM
CO[C@@H]1[C@H](OP(=O)(NCCCCCC(=O)O)OC[C@H]2O[C@@H](n3ccc(N)nc3=O)[C@H](O)[C@@H]2O)[C@@H](COP(=O)(O)S)O[C@H]1n1cnc2c(=O)[nH]c(N)nc21 (stereo not given in full) | 52 µM | 38 µM | > 60 µM
CO[C@@H]1[C@H](OP(=O)(NCCCCCC(=O)O)OC[C@H]2O[C@@H](n3ccc(N)nc3=O)[C@H](O)[C@@H]2O)[C@@H](CO)O[C@H]1n1cnc2c(=O)[nH]c(N)nc21 (stereo not given in full) | 160 µM |  | 
COCCNP(=O)(OC[C@H]1O[C@@H](n2ccc(N)nc2=O)[C@H](O)[C@@H]1O)O[C@H]1[C@@H](OC)[C@H](n2cnc3c(=O)[nH]c(N)nc32)O[C@@H]1CO (stereo not given in full) | > 200 µM |  | 
CO[C@@H]1[C@H](OP(=O)(NCCCCCC(=O)O)OC[C@H]2O[C@@H](n3ccc(N)nc3=O)[C@H](O)[C@@H]2O)[C@@H](COP(=O)(O)O)O[C@H]1n1cnc2c(=O)[nH]c(N)nc21 (stereo not given in full) | 69 µM | 41 µM | > 60 µM
COCCNP(=O)(OC[C@H]1O[C@@H](n2ccc(N)nc2=O)[C@H](O)[C@@H]1O)O[C@H]1[C@@H](OC)[C@H](n2cnc3c(=O)[nH]c(N)nc32)O[C@@H]1COP(=O)(O)O (stereo not given in full) | 106 µM | > 60 µM | > 60 µM
